pIC50: −log10 of the molar value.
Columns and labels:
[1] = Cmax in BALB/c mouse at 23 mg/kg, ip after 1 to 24 hrs by LC-MS/MS analysis; assay type: ADME, organism-based; set-up: dose 23 mg/kg, route intraperitoneal; conditions: in vivo
Outline: (§1)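 Healthy mice given one 23 mg/kg dose, IV or IP. Plasma concentrations plotted as mean ± SD, n=3. Kinetics fitted as a first-order elimination process.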

[2] = Half life in BALB/c mouse at 23 mg/kg, iv after 1 to 24 hrs by LC-MS/MS analysis; assay type: ADME, organism-based; set-up: dose 23 mg/kg, route intravenous; conditions: in vivo; outline: as §1
[3] = tested on: Mus musculus; assay: Drug absorption rate constant in BALB/c mouse at 23 mg/kg, ip after 1 to 24 hrs by LC-MS/MS analysis; assay type: ADME, organism-based; set-up: dose 23 mg/kg, route intraperitoneal; conditions: in vivo; outline: as §1
[4] = Elimination rate constant in BALB/c mouse at 23 mg/kg, iv after 1 to 24 hrs by LC-MS/MS analysis; assay type: ADME, organism-based; set-up: dose 23 mg/kg, route intravenous; conditions: in vivo; outline: as §1
[5] = tested on: Plasmodium falciparum; assay: Antiplasmodial activity against chloroquine-resistant Plasmodium falciparum Dd2 infected in erythrocytes assessed as parasite growth inhibition after 72 hrs by SYBR green I staining-based fluorescence assay; assay type: functional, organism-based; conditions: Dd2, 72 h
[6] = tested on: Plasmodium falciparum; assay: Antiplasmodial activity against chloroquine-sensitive Plasmodium falciparum 3D7 infected in erythrocytes assessed as parasite growth inhibition after 72 hrs by SYBR green I staining-based fluorescence assay; assay type: functional, organism-based; conditions: 3D7, 72 h
[7] = tested on: Plasmodium yoelii; assay: Antimalarial activity against Plasmodium yoelii infected in Swiss Webster mouse assessed as decrease in parasite load at 10 mg/kg, ip qd administered on day 2 to 5 by Hoechst 33342 staining-based FACS analysis relative to control; assay type: functional; set-up: scale not given: the % may be the effect or the level left; conditions: route intraperitoneal
Outline: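 Mice infected with Plasmodium yoelii, dosed once daily at 5 or 10 mg/kg. Vehicle-only injected mice served as controls. Parasitemia was measured by FACS, including 24 h after the first dose, after the second dose, and at the end of the four-day trial.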

[8] = tested on: Mus musculus; assay: Toxicity in Swiss Webster mouse at 5 to 10 mg/kg, ip qd administered on day 2 to 5; assay type: organism-based; set-up: dose 5-10 mg/kg, route intraperitoneal; conditions: in vivo
[9] = Metabolic stability in human Liver S9 fraction assessed as formation of metabolite M5 at 10 uM by LC-MS analysis in presence of UDPGA; assay type: ADME, subcellular; conditions: s9, 10 µM
Outline: (§2)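 Reaction products from S9 or microsomal incubations with NADPH analysed by LC-MS. Runs without UDPGA were checked for hydroxylated (m/z 677) and doubly hydroxylated (m/z 693) species. Runs with UDPGA were checked for a glucuronide (m/z 837).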

[10] = tested on: Liver microsomes; assay: Metabolic stability in human liver microsomes assessed as formation of metabolite M5 at 10 uM by LC-MS analysis in presence of UDPGA; assay type: ADME, Microsome; outline: as §2
[11] = Metabolic stability in human liver S9 fraction assessed as formation of metabolite M4 at 10 uM by LC-MS analysis in presence of NADPH and absence of UDPGA; assay type: ADME, subcellular; conditions: s9, 10 µM; outline: as §2
[12] = Metabolic stability in human liver S9 fraction assessed as formation of metabolite M3 at 10 uM by LC-MS analysis in presence of NADPH and absence of UDPGA; assay type: ADME, subcellular; conditions: s9, 10 µM; outline: as §2
[13] = Metabolic stability in human liver S9 fraction assessed as formation of metabolite M2 at 10 uM by LC-MS analysis in presence of NADPH and absence of UDPGA; assay type: ADME, subcellular; conditions: s9, 10 µM; outline: as §2
[14] = Metabolic stability in human liver S9 fraction assessed as formation of metabolite M1 at 10 uM by LC-MS analysis in presence of NADPH and absence of UDPGA; assay type: ADME, subcellular; conditions: s9, 10 µM; outline: as §2
[15] = tested on: Liver microsomes; assay: Metabolic stability in human liver microsomes assessed as formation of metabolite M4 at 10 uM by LC-MS analysis in presence of NADPH and absence of UDPGA; assay type: ADME, Microsome; outline: as §2
[16] = tested on: Liver microsomes; assay: Metabolic stability in human liver microsomes assessed as formation of metabolite M3 at 10 uM by LC-MS analysis in presence of NADPH and absence of UDPGA; assay type: ADME, Microsome; outline: as §2
[17] = tested on: Liver microsomes; assay: Metabolic stability in human liver microsomes assessed as formation of metabolite M2 at 10 uM by LC-MS analysis in presence of NADPH and absence of UDPGA; assay type: ADME, Microsome; outline: as §2
[18] = tested on: Liver microsomes; assay: Metabolic stability in human liver microsomes assessed as formation of metabolite M1 at 10 uM by LC-MS analysis in presence of NADPH and absence of UDPGA; assay type: ADME, Microsome; outline: as §2
[19] = tested on: Liver microsomes; assay: Half life in human liver microsomes at 10 uM after 24 hrs by LC-MS analysis in presence of UDPGA; assay type: ADME, Microsome
Outline: (§3)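 Compound incubated with human liver S9 or microsomal fractions for 24 h, extended from 4 h, with NADPH and with or without UDPGA. Loss of parent compound followed over time, sampled at 6 and 24 h. In vitro t1/2 and CLint calculated from the loss.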

[20] = Metabolic stability in human liver microsomes assessed as compound remaining at 10 uM after 24 hrs by LC-MS analysis in presence of UDPGA; assay type: ADME, Microsome; conditions: read-out: Stability; outline: as §3
[21] = tested on: Liver microsomes; assay: Half life in human liver microsomes at 10 uM after 24 hrs by LC-MS analysis in absence of UDPGA; assay type: ADME, Microsome; outline: as §3
[22] = tested on: Liver microsomes; assay: Intrinsic clearance in human liver microsomes at 10 uM after 24 hrs by LC-MS analysis in absence of UDPGA; assay type: ADME, Microsome; outline: as §3
[23] = Drug metabolism in human liver microsomes at 10 uM after 24 hrs by LC-MS analysis in absence of UDPGA; assay type: ADME, Microsome; conditions: read-out: Drug metabolism; outline: as §3
[24] = Half life in human liver S9 fraction at 10 uM after 24 hrs by LC-MS analysis in presence of UDPGA; assay type: ADME, subcellular; conditions: s9, 24 h; outline: as §3
[25] = tested on: Liver; assay: Half life in human liver S9 fraction at 10 uM after 24 hrs by LC-MS analysis; assay type: ADME, subcellular; conditions: s9, 24 h; outline: as §3
[26] = Drug metabolism in human liver S9 fraction at 10 uM after 24 hrs by LC-MS analysis in presence of UDPGA; assay type: ADME, subcellular; conditions: s9, 24 h; outline: as §3
[27] = Metabolic stability in human liver S9 fraction at 10 uM after 24 hrs by LC-MS analysis in absence of S9 enzyme and NADPH; assay type: ADME, subcellular; conditions: s9, 24 h
Outline: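 Control incubations for the S9 metabolism assay run over 24 h, lacking either the enzyme or NADPH.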

[28] = Drug metabolism in human liver S9 fraction at 10 uM after 24 hrs by LC-MS analysis; assay type: ADME, subcellular; conditions: read-out: Drug metabolism; outline: as §3
[29] = Metabolic stability in human liver cytosolic subcellular fraction at 10 uM after 4 hrs by LC-MS analysis; assay type: ADME; conditions: cytosol
[30] = tested on: Liver; assay: Metabolic stability in human liver S9 fraction at 10 uM after 4 hrs by LC-MS analysis; assay type: ADME, subcellular; conditions: s9, 4 h
Outline: (§4)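 Initial incubations with the human liver S9 or microsomal fraction lasted 4 h.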

[31] = tested on: Liver microsomes; assay: Metabolic stability in human liver microsomes at 10 uM after 4 hrs by LC-MS analysis; assay type: ADME, Microsome; outline: as §4
[32] = Drug degradation in mouse serum at 150 uM after 48 hrs by HPLC analysis; assay type: ADME, cell-free; conditions: read-out: Drug degradation
Outline: (§5)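 Compound incubated in mouse serum at 37 °C. Remaining compound measured at 24 h and 48 h.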

[33] = tested on: Serum; assay: Metabolic stability in mouse serum at 150 uM after 24 hrs by HPLC analysis; assay type: ADME, cell-free; outline: as §5
[34] = Plasma clearance in BALB/c mouse at 23 mg/kg, iv after 1 to 24 hrs by LC-MS/MS analysis; assay type: ADME, organism-based; set-up: dose 23 mg/kg, route intravenous; outline: as §1
[35] = Apparent volume of distribution in BALB/c mouse at 23 mg/kg, iv after 1 to 24 hrs by LC-MS/MS analysis; assay type: ADME, organism-based; set-up: dose 23 mg/kg, route intravenous; conditions: in vivo, read-out: Vd(app); outline: as §1
[36] = Initial plasma concentration in BALB/c mouse at 23 mg/kg, iv after 1 to 24 hrs by LC-MS/MS analysis; assay type: ADME, organism-based; set-up: dose 23 mg/kg, route intravenous; outline: as §1
[37] = AUC in BALB/c mouse at 23 mg/kg, iv after 1 to 24 hrs by LC-MS/MS analysis; assay type: ADME, organism-based; set-up: dose 23 mg/kg, route intravenous; conditions: plasma; outline: as §1
[38] = AUC in BALB/c mouse at 23 mg/kg, ip after 1 to 24 hrs by LC-MS/MS analysis; assay type: ADME, organism-based; set-up: dose 23 mg/kg, route intraperitoneal; conditions: plasma; outline: as §1
[39] = Tmax in BALB/c mouse at 23 mg/kg, ip after 1 to 24 hrs by LC-MS/MS analysis; assay type: ADME, organism-based; set-up: dose 23 mg/kg, route intraperitoneal; conditions: in vivo; outline: as §1
[40] = tested on: Plasmodium falciparum; assay: Antiplasmodial activity against chloroquine-sensitive Plasmodium falciparum MRC-02 assessed as suppression of parasitemia at 50 mg/kg, po by in vivo model study; assay type: functional
[41] = tested on: Plasmodium falciparum; assay: Antiplasmodial activity against ring stage of chloroquine-sensitive Plasmodium falciparum MRC-02 infected in human erythrocytes assessed as parasite growth inhibition after 24 hrs by Giemsa staining method; assay type: functional, organism-based; conditions: MRC-02, 24 h
[42] = Apparent clearance in Swiss mouse at 50 mg/kg, ip after 1 to 24 hrs by LC-MS/MS analysis; assay type: ADME, organism-based; set-up: dose 50 mg/kg, route intraperitoneal; conditions: in vivo, read-out: CL(app)
[43] = tested on: Plasmodium berghei; assay: Antimalarial activity against Plasmodium berghei ANKA infected in NMRI mouse assessed as reduction of parasitemia at 10 mg/kg, po qd administered 3 days by flow cytometric analysis; assay type: functional; set-up: scale not given: the % may be the effect or the level left

## CC1=C2Cc3cc(ccc3O)C(=O)O[C@H](C(C)(C)Br)CC[C@](C)(O)[C@H](Br)CC[C@]2(C)[C@@H](Br)CC1
[1]
  Cmax: 5800 ng/mL
[2]
  half-life: 0.75 h
[3]
  ka: 0.24 h⁻¹
[4]
  k el: 0.000258 s⁻¹
[5]
  pIC50: 6.42
[6]
  pIC50: 6.30
[7]
  Activity: 47%
[8]
  Activity: Non-toxic
[9]
  Stability: Unstable
[10]
  Stability: Unstable
[11]
  Stability: Unstable
[12]
  Stability: Unstable
[13]
  Stability: Unstable
[14]
  Stability: Unstable
[15]
  Stability: Unstable
[16]
  Stability: Unstable
[17]
  Stability: Unstable
[18]
  Stability: Unstable
[19]
  t1/2: 6.6 h
[20]
  remaining at 24 h, 10 µM: 15.3%
[21]
  t1/2: 14 h
[22]
  CLint: 0.72 mL/min/kg
[23]
  metabolised at 24 h, 10 µM: 61%
[24]
  t1/2: 9.5 h
[25]
  t1/2: 20 h
[26]
  Drug metabolism: 21%
[27]
  Stability: Stable
[28]
  metabolised at 24 h, 10 µM: 55%
[29]
  Stability: Stable
[30]
  Stability: Stable
[31]
  Stability: Stable
[32]
  metabolised at 48 h, 150 µM: 27%
[33]
  Stability: Stable
[34]
  clearance: 16 mL/min/kg
[35]
  Vd: 0.95 L/kg
[36]
  C0: 24000 ng/mL
[37]
  AUC: 26000 ng·h/mL
[38]
  AUC: 20000 ng·h/mL
[39]
  Tmax: 1.5 h

## CC(=O)Oc1ccc2cc1CC1=C(C)CC[C@H](Br)[C@@]1(C)CC[C@@H](Br)[C@@](C)(O)CC[C@@H](C(C)(C)Br)OC2=O
[6]
  pIC50: 6.62

## CC(=O)OC[C@@H]1CC[C@]2(C)C(C)=CC(=O)C[C@H]2[C@]1(C)CCC1=CCOC1=O
[40]
  Activity: 45%
[41]
  pIC50: 5.06

## CCN(CC)CCCC(C)Nc1ccnc2cc(Cl)ccc12 (centres undefined) [CHLOROQUINE]
[42]
  CL/F: 17 mL/min/kg

## C[C@H]1Cc2c([nH]c3cc(Cl)c(F)cc23)[C@@]2(N1)C(=O)Nc1ccc(Cl)cc12 [CIPARGAMIN]
[43]
  Activity: 99%

Reference: ChEMBL document CHEMBL2439960, “Pharmacokinetics, metabolism, and in vivo efficacy of the antimalarial natural product bromophycolide A” (ACS Med Chem Lett, 2013)
